This passage reports inhibition in vivo results from ChEMBL document CHEMBL1157242, “Triterpene saponins with gastroprotective effects from tea seed (the seeds of Camellia sinensis)” (2006).

Structures can show the parent of a compound that is named as a salt.

Common to all, as to settings: Gastric mucosa
The subject of test [1] is Rattus norvegicus. The test is described as follows: Gastroprotective effect in […] assessed as inhibition of ethanol-induced gastric mucosal lesions at 5 mg/kg, po administered 1 hr prior to ethanol challenge relative to control. In kind it is functional. In outline: (§1)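 Male […] fasted 24-26 h with free access to water, conscious. Given agent orally at 5.0 mL/kg, suspended in 5% acacia or 0.5% CMC-Na. 1 h later, 99.5% ethanol 1.5 mL/rat by orogastric tube. After 1 h, stomach fixed with 1.5% formalin and opened. Lesion index is total lesion length (mm). Inhibition is versus vehicle controls, n = 4-6.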

Test [2] relates to Rattus norvegicus. The test is described as follows: Gastroprotective effect in […] assessed as inhibition of ethanol-induced gastric mucosal lesions at 20 mg/kg, po administered 1 hr prior to ethanol challenge relative to control. In kind it is functional. In outline:
as §1

The test system of test [3] is Rattus norvegicus. The test can be described thus: Gastroprotective effect in […] assessed as inhibition of ethanol-induced gastric mucosal lesions at 15 mg/kg, po administered 1 hr prior to ethanol challenge relative to control. The format is functional. In outline:
as §1

The test system of test [4] is Rattus norvegicus. The test is described as follows: Gastroprotective effect in […] assessed as inhibition of ethanol-induced gastric mucosal lesions at 10 mg/kg, po administered 1 hr prior to ethanol challenge relative to control. The format is functional. In outline: as §1
Test [5] deals with Rattus norvegicus. The test can be described thus: Gastroprotective effect in […] assessed as inhibition of ethanol-induced gastric mucosal lesions at 5 mg/kg, po administered 1 hr prior to ethanol challenge relative to control.
Test [6] deals with Rattus norvegicus. The test can be described thus: Gastroprotective effect in […] assessed as inhibition of ethanol-induced gastric mucosal lesions at 300 mg/kg, po administered 1 hr prior to ethanol challenge relative to control. The format is functional. The procedure, abridged: as §1
Test [7] concerns Rattus norvegicus. The test can be described thus: Gastroprotective effect in […] assessed as inhibition of ethanol-induced gastric mucosal lesions at 150 mg/kg, po administered 1 hr prior to ethanol challenge relative to control. In kind it is functional. The procedure, abridged:
as §1

Test [8] deals with Rattus norvegicus. The test is described as follows: Gastroprotective effect in […] assessed as inhibition of ethanol-induced gastric mucosal lesions at 75 mg/kg, po administered 1 hr prior to ethanol challenge relative to control. The format is functional. In outline: as §1

Regarding `C/C=C(/C)C(=O)O[C@H]1[C@H](OC(C)=O)[C@@]2(CO)C(CC1(C)C)C1=CCC3[C@@]4(C)CC[C@H](O[C@@H]5O[C@H](C(=O)O)[C@@H](O)[C@H](O[C@@H]6OC[C@H](O)[C@H](O)[C@H]6O[C@@H]6OC[C@@H](O)[C@H](O)[C@H]6O)[C@H]5O[C@H]5O[C@H](CO)[C@H](O)[C@H](O)[C@H]5O)[C@@](C)(CO)C4CC[C@@]3(C)[C@]1(C)C[C@H]2O` (stereo partly drawn) [ASSAMSAPONINS D], in test [1], the inhibition in vivo (as a rule, the drop in the measured response relative to a control, in per cent) at 5 mg/kg was 47.9%.

Consider `COc1ccc2[nH]c([S+]([O-])Cc3ncc(C)c(OC)c3C)nc2c1` (stereo not drawn) [OMEPRAZOLE], for which the inhibition in vivo at 20 mg/kg in test [2] turned out to be 89.4%. Moreover, the inhibition in vivo at 15 mg/kg in test [3] was 82%. The inhibition in vivo at 10 mg/kg in test [4] turned out to be 43.1%.

For `C/C=C(/C)C(=O)O[C@H]1[C@H](O)[C@@]2(COC(C)=O)C(CC1(C)C)C1=CCC3[C@@]4(C)CC[C@H](O[C@@H]5O[C@H](C(=O)O)[C@@H](O)[C@H](O[C@@H]6OC[C@H](O)[C@H](O)[C@H]6O[C@@H]6OC[C@@H](O)[C@H](O)[C@H]6O)[C@H]5O[C@H]5O[C@H](CO)[C@H](O)[C@H](O)[C@H]5O)[C@@](C)(C(=O)OC)C4CC[C@@]3(C)[C@]1(C)C[C@H]2O` (stereo partly drawn) [THEASAPONINS F3], the inhibition in vivo at 5 mg/kg in test [1] is 42.1%.

As for `C/C=C(/C)C(=O)O[C@H]1[C@H](O)[C@@]2(CO)C(CC1(C)C)C1=CCC3[C@@]4(C)CC[C@H](O[C@@H]5O[C@H](C(=O)O)[C@@H](O)[C@H](O[C@@H]6OC[C@H](O)[C@H](O)[C@H]6O[C@@H]6OC[C@@H](O)[C@H](O)[C@H]6O)[C@H]5O[C@H]5O[C@H](CO)[C@H](O)[C@H](O)[C@H]5O)[C@@](C)(CO)C4CC[C@@]3(C)[C@]1(C)C[C@H]2O` (stereo partly drawn) [THEASAPONINS A1], the inhibition in vivo at 5 mg/kg in test [1] is 37%.

On to `C/C=C(/C)C(=O)O[C@H]1[C@H](O)[C@@]2(COC(C)=O)C(CC1(C)C)C1=CCC3[C@@]4(C)CC[C@H](O[C@@H]5O[C@H](C(=O)O)[C@@H](O)[C@H](O[C@@H]6OC[C@H](O)[C@H](O)[C@H]6O[C@@H]6OC[C@@H](O)[C@H](O)[C@H]6O)[C@H]5O[C@H]5O[C@H](CO)[C@H](O)[C@H](O)[C@H]5O)[C@@](C)(C=O)C4CC[C@@]3(C)[C@]1(C)C[C@H]2O` (stereo partly drawn) [THEASAPONINS E2], for which, in test [5], the inhibition in vivo at 5 mg/kg came out at 77.6%.

Consider `C/C=C(/C)C(=O)O[C@H]1[C@H](O)[C@@]2(COC(C)=O)C(CC1(C)C)C1=CCC3[C@@]4(C)CC[C@H](O[C@@H]5O[C@H](C(=O)O)[C@@H](O)[C@H](O[C@@H]6OC[C@H](O)[C@H](O)[C@H]6O[C@@H]6OC[C@@H](O)[C@H](O)[C@H]6O)[C@H]5O[C@H]5O[C@H](CO)[C@H](O)[C@H](O)[C@H]5O)[C@@](C)(CO)C4CC[C@@]3(C)[C@]1(C)C[C@H]2O` (stereo partly drawn) [THEASAPONINS A2], for which, in test [1], the inhibition in vivo at 5 mg/kg came out at 54.7%.

Regarding `C/C=C(/C)C(=O)O[C@H]1[C@H](OC(C)=O)[C@@]2(CO)C(CC1(C)C)C1=CCC3[C@@]4(C)CC[C@H](O[C@@H]5O[C@H](C(=O)O)[C@@H](O)[C@H](O[C@@H]6OC[C@H](O)[C@H](O)[C@H]6O[C@@H]6OC[C@@H](O)[C@H](O)[C@H]6O)[C@H]5O[C@H]5O[C@H](CO)[C@H](O)[C@H](O)[C@H]5O)[C@@](C)(C=O)C4CC[C@@]3(C)[C@]1(C)C[C@H]2O` (stereo partly drawn) [THEASAPONINS E1], the inhibition in vivo at 5 mg/kg in test [5] stood at 71.4%.

For the compound `C/C=C(/C)C(=O)O[C@H]1CC(C)(C)CC2C3=CCC4[C@@]5(C)CC[C@H](O[C@@H]6O[C@H](C(=O)O)[C@@H](O)[C@H](O[C@@H]7OC[C@H](O)[C@H](O)[C@H]7O[C@@H]7OC[C@@H](O)[C@H](O)[C@H]7O)[C@H]6O[C@H]6O[C@H](CO)[C@H](O)[C@H](O)[C@H]6O)[C@@](C)(C=O)C5CC[C@@]4(C)[C@]3(C)C[C@@H](O)[C@]21CO` (stereo partly drawn) [ASSAMSAPONINS A], in test [1], the inhibition in vivo at 5 mg/kg amounted to 61%.

With `NC[C@H]1CC[C@H](C(=O)Oc2ccc(CCC(=O)O)cc2)CC1` [CETRAXATE HYDROCHLORIDE], the inhibition in vivo at 300 mg/kg in test [6] is 79.4%. Moreover, the inhibition in vivo at 150 mg/kg in test [7] is 65.6%. The inhibition in vivo at 75 mg/kg in test [8] turned out to be 41.2%.
